Legend:
[1] = system: CHO; assay: The minimun drug concentration that gives rise to colonies containing fewer than 50 cells after incubation at 37 degree C against chinese hamster ovary cells; format: functional, cell-based; conditions: Cricetulus griseus
Summary of the method: (§1)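 About 200 cells per dish were grown as clones in drug at 0, 0.5, 1.5, 5, 10, 50 or 100 μM for 7 d at 37 °C in humidified CO2. Colonies were fixed with 10% formaldehyde and stained with 0.1% crystal violet. The value is the lowest tested concentration giving colonies of fewer than 50 cells.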

[2] = system: CHO; assay: The minimun drug concentration that gives rise to colonies containing fewer than 50 cells after incubation at 37 degree C against chinese hamster ovary cells 20 fold resistant to fluoroudine; format: functional, cell-based; conditions: Cricetulus griseus; summary of the method: as §1
[3] = system: Mus musculus; assay: The compound was tested for increase in life span for mice implanted intraperitoneally with P-388/FU Leukemia cell line at 360 mg/kg; format: functional; conditions: P388, ip, route intraperitoneal
Summary of the method: (§2)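 Male BDF1 mice, six per group, implanted ip with 1×10^6 P-388/0 or P-388/FU cells on day 0. Dosed ip daily for 5 days from 24 h post-implant, in saline or Emulphor 620 vehicle. Mice observed until death. %ILS = (T/C − 1)×100, from median survival of treated mice (T) versus saline-treated controls (C).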

[4] = system: Mus musculus; assay: The compound was tested for increase in life span for mice implanted intraperitoneally with P-388/0 Leukemia cell line at 160 mg/kg; format: functional; conditions: P388, ip, route intraperitoneal; summary of the method: as §2
[5] = system: Mus musculus; assay: The compound was tested for increase in life span for mice implanted intraperitoneally with P-388/FU Leukemia cell line at 160 mg/kg; format: functional; conditions: P388, ip, route intraperitoneal; summary of the method: as §2
[6] = system: Mus musculus; assay: The compound was tested for increase in life span for mice implanted intraperitoneally with P-388/0 Leukemia cell line at 240 mg/kg; format: functional; conditions: P388, ip, route intraperitoneal; summary of the method: as §2
[7] = system: Mus musculus; assay: The compound was tested for increase in life span for mice implanted intraperitoneally with P-388/0 Leukemia cell line at 360 mg/kg; format: functional; conditions: P388, ip, route intraperitoneal; summary of the method: as §2
[8] = system: Mus musculus; assay: The compound was tested for increase in life span for mice implanted intraperitoneally with P-388/FU Leukemia cell line at 240 mg/kg; format: functional; conditions: P388, ip, route intraperitoneal; summary of the method: as §2
[9] = system: Mus musculus; assay: The compound was tested for mean survival time for 15 mice implanted Intraperitoneally with P-388/0 Leukemia cell line at 160 mg/kg; format: functional; conditions: route intraperitoneal
Summary of the method: (§3)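 P-388/0 or P-388/FU cells (1×10^6) implanted ip into male BDF1 mice on day 0. Dosing was ip, daily for 5 consecutive days beginning 24 h later, in saline or Emulphor 620 vehicle. Six mice per treated group. Animals followed to death and median survival time recorded in days. The control group had 15 mice.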

[10] = system: Mus musculus; assay: The compound was tested for mean survival time for 15 mice implanted Intraperitoneally with P-388/0 Leukemia cell line at 240 mg/kg; format: functional; conditions: route intraperitoneal; summary of the method: as §3
[11] = system: Mus musculus; assay: The compound was tested for mean survival time for 15 mice implanted Intraperitoneally with P-388/0 Leukemia cell line at 360 mg/kg; format: functional; conditions: route intraperitoneal; summary of the method: as §3
[12] = system: Mus musculus; assay: The compound was tested for mean survival time for 15 mice implanted Intraperitoneally with P-388/FU Leukemia cell line at 160 mg/kg; format: functional; conditions: route intraperitoneal; summary of the method: as §3
[13] = system: Mus musculus; assay: The compound was tested for mean survival time for 15 mice implanted Intraperitoneally with P-388/FU Leukemia cell line at 240 mg/kg; format: functional; conditions: route intraperitoneal; summary of the method: as §3
[14] = system: Mus musculus; assay: The compound was tested for mean survival time for 15 mice implanted Intraperitoneally with P-388/FU Leukemia cell line at 360 mg/kg; format: functional; conditions: route intraperitoneal; summary of the method: as §3
[15] = system: Mus musculus; assay: The compound was tested for change in weight for mice implanted intraperitoneally with P-388/0 Leukemia cell line at 160 mg/kg; format: functional; conditions: route intraperitoneal
Summary of the method: (§4)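 Male BDF1 mice inoculated ip on day 0 with 1 × 10^6 leukemia cells (six mice per group, average weight 22 g). Dosing ip once daily for 5 consecutive days starting 24 h after implantation. Fluoropyrimidine references in 0.9% saline; prodrugs formulated with Emulphor 620; vehicle controls 0.2 mL. Percent body weight change recorded per group.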

[16] = system: Mus musculus; assay: The compound was tested for change in weight for mice implanted intraperitoneally with P-388/0 Leukemia cell line at 240 mg/kg; format: functional; conditions: route intraperitoneal; summary of the method: as §4
[17] = system: Mus musculus; assay: The compound was tested for change in weight for mice implanted intraperitoneally with P-388/0 Leukemia cell line at 360 mg/kg; format: functional; conditions: route intraperitoneal; summary of the method: as §4
[18] = system: Mus musculus; assay: The compound was tested for change in weight for mice implanted intraperitoneally with P-388/FU Leukemia cell line at 160 mg/kg; format: functional; conditions: route intraperitoneal; summary of the method: as §4
[19] = system: Mus musculus; assay: The compound was tested for change in weight for mice implanted intraperitoneally with P-388/FU Leukemia cell line at 240 mg/kg; format: functional; conditions: route intraperitoneal; summary of the method: as §4
[20] = system: Mus musculus; assay: The compound was tested for change in weight for mice implanted intraperitoneally with P-388/FU Leukemia cell line at 360 mg/kg; format: functional; conditions: route intraperitoneal; summary of the method: as §4
[21] = The compound was tested for half life in aqueous media in 0.05 M NaOH, at 12.6; format: ADME; conditions: aqueous 0.05 M NaOH, pH 12.6
Summary of the method: (§5)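 A 10^-3 M aqueous stock was diluted into each buffer to a final 10^-4 M and stirred at room temperature. Aliquots were taken at intervals (typically 2–100 h) and parent drug was quantified by reverse-phase C-18 HPLC with UV detection at 268 nm. Half-lives are the average of triplicate determinations.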

[22] = The compound was tested for half life in aqueous media in 0.05 M NaOH, at pH 11.7; format: ADME; conditions: aqueous 0.05 M NaOH; summary of the method: as §5
[23] = The compound was tested for half life in aqueous media in 0.05 M Tris-HCl buffer, at pH 9.0; format: ADME; summary of the method: as §5
[24] = The compound was tested for half life in aqueous media in 0.05 M potassium phosphate buffer, at pH 7.4; format: ADME; summary of the method: as §5
[25] = The compound was tested for half life in aqueous media in 0.05 M sodium acetate buffer, at pH 4.0; format: ADME; summary of the method: as §5
[26] = system: Mus musculus; assay: The compound was tested for increase in life span for mice implanted intraperitoneally with P-388/FU Leukemia cell line at 335 mg/kg; format: functional; conditions: P388, ip, route intraperitoneal; summary of the method: as §2
[27] = system: Mus musculus; assay: The compound was tested for increase in life span for mice implanted intraperitoneally with P-388/0 Leukemia cell line at 149 mg/kg; format: functional; conditions: P388, ip, route intraperitoneal; summary of the method: as §2
[28] = system: Mus musculus; assay: The compound was tested for increase in life span for mice implanted intraperitoneally with P-388/FU Leukemia cell line at 223 mg/kg; format: functional; conditions: P388, ip, route intraperitoneal; summary of the method: as §2
[29] = system: Mus musculus; assay: The compound was tested for increase in life span for mice implanted intraperitoneally with P-388/0 Leukemia cell line at 223 mg/kg; format: functional; conditions: P388, ip, route intraperitoneal; summary of the method: as §2
[30] = system: Mus musculus; assay: The compound was tested for increase in life span for mice implanted intraperitoneally with P-388/0 Leukemia cell line at 335 mg/kg; format: functional; conditions: P388, ip, route intraperitoneal; summary of the method: as §2
[31] = system: Mus musculus; assay: The compound was tested for increase in life span for mice implanted intraperitoneally with P-388/FU Leukemia cell line at 149 mg/kg; format: functional; conditions: P388, ip, route intraperitoneal; summary of the method: as §2
[32] = system: Mus musculus; assay: The compound was tested for mean survival time for 15 mice implanted Intraperitoneally with P-388/0 Leukemia cell line at 149 mg/kg; format: functional; conditions: route intraperitoneal; summary of the method: as §3
[33] = system: Mus musculus; assay: The compound was tested for mean survival time for 15 mice implanted Intraperitoneally with P-388/0 Leukemia cell line at 335 mg/kg; format: functional; conditions: route intraperitoneal; summary of the method: as §3
[34] = system: Mus musculus; assay: The compound was tested for mean survival time for 15 mice implanted Intraperitoneally with P-388/FU Leukemia cell line at 149 mg/kg; format: functional; conditions: route intraperitoneal; summary of the method: as §3
[35] = system: Mus musculus; assay: The compound was tested for mean survival time for 15 mice implanted Intraperitoneally with P-388/FU Leukemia cell line at 223 mg/kg; format: functional; conditions: route intraperitoneal; summary of the method: as §3
[36] = system: Mus musculus; assay: The compound was tested for mean survival time for 15 mice implanted Intraperitoneally with P-388/FU Leukemia cell line at 335 mg/kg; format: functional; conditions: route intraperitoneal; summary of the method: as §3
[37] = system: Mus musculus; assay: The compound was tested for change in weight for mice implanted intraperitoneally with P-388/0 Leukemia cell line at 149 mg/kg; format: functional; conditions: route intraperitoneal; summary of the method: as §4
[38] = system: Mus musculus; assay: The compound was tested for change in weight for mice implanted intraperitoneally with P-388/0 Leukemia cell line at 223 mg/kg; format: functional; conditions: route intraperitoneal; summary of the method: as §4
[39] = system: Mus musculus; assay: The compound was tested for change in weight for mice implanted intraperitoneally with P-388/0 Leukemia cell line at 335 mg/kg; format: functional; conditions: route intraperitoneal; summary of the method: as §4
[40] = system: Mus musculus; assay: The compound was tested for change in weight for mice implanted intraperitoneally with P-388/FU Leukemia cell line at 149 mg/kg; format: functional; conditions: route intraperitoneal; summary of the method: as §4
[41] = system: Mus musculus; assay: The compound was tested for change in weight for mice implanted intraperitoneally with P-388/FU Leukemia cell line at 223 mg/kg; format: functional; conditions: route intraperitoneal; summary of the method: as §4
[42] = system: Mus musculus; assay: The compound was tested for change in weight for mice implanted intraperitoneally with P-388/FU Leukemia cell line at 335 mg/kg; format: functional; conditions: route intraperitoneal; summary of the method: as §4
[43] = The compound was tested for half life in aqueous media in 0.20 M HCl/KCl solution, at pH 1.0; format: ADME; summary of the method: as §5
[44] = system: Mus musculus; assay: The compound was tested for mean survival time for 15 mice implanted Intraperitoneally with P-388/0 Leukemia cell line at 223 mg/kg; format: functional; conditions: route intraperitoneal; summary of the method: as §3

**Q.** Which results are given for `CC(=O)O[C@H]1C[C@H](n2cc(F)c(=O)[nH]c2=O)O[C@@H]1COP(=O)(OCOC(=O)C(C)(C)C)OCOC(=O)C(C)(C)C`?
**A.** IC50 [1]: 5 µM; IC50 [2]: 5 µM; ILS at 360 mg/kg [3]: 45%; ILS at 160 mg/kg [4]: 36%; ILS at 160 mg/kg [5]: 36%; ILS at 240 mg/kg [6]: 45%; ILS at 360 mg/kg [7]: 82%; ILS at 240 mg/kg [8]: 45%; MST [9]: 15 days; MST [10]: 16 days; MST [11]: 20 days; MST [12]: 15 days; MST [13]: 16 days; MST [14]: 16 days; Weight change [15]: -9%; Weight change [16]: -15%; Weight change [17]: -15%; Weight change [18]: -9%; Weight change [19]: -12%; Weight change [20]: -13%

**Q.** Which results are given for `CC(C)(C)C(=O)OCOP(=O)(OCOC(=O)C(C)(C)C)OC[C@H]1O[C@@H](n2cc(F)c(=O)[nH]c2=O)C[C@@H]1O`?
**A.** half-life [21]: 1.8 min; half-life [22]: 0.37 h; half-life [23]: 21.6 h; half-life [24]: 40.2 h; half-life [25]: 172 h; IC50 [1]: 5 µM; IC50 [2]: 5 µM; ILS at 335 mg/kg [26]: 64%; ILS at 149 mg/kg [27]: 36%; ILS at 223 mg/kg [28]: 64%; ILS at 223 mg/kg [29]: 45%; ILS at 335 mg/kg [30]: 73%; ILS at 149 mg/kg [31]: 55%; MST [32]: 15 days; MST [33]: 19 days; MST [34]: 17 days; MST [35]: 18 days; MST [36]: 18 days; Weight change [37]: 3%; Weight change [38]: -11%; Weight change [39]: -12%; Weight change [40]: -9%; Weight change [41]: -12%; Weight change [42]: -13%; half-life [43]: 142 h; MST [44]: 16 days
